Measured values: ChEMBL document CHEMBL1149585, “Toward the development of chemoprevention agents. Part 1: Design, synthesis, and anti-inflammatory activities of a new class of 2,5-disubstituted-dioxacycloalkanes” (Bioorg Med Chem, 2007)

What was measured:
Mus musculus [1] = assay: Antiinflammatory activity against xylene-induced ear edema in Kunming mouse assessed as edema weight at 20 mg/kg, po after 2 hrs relative to control; type: functional
Summary of the method: (§1)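 Male Kunming mice (groups of 12; n = 11 per table footnote) were dosed orally as a suspension in 0.5% CMC, with CMC vehicle and positive control groups. After 30 min, 0.03 ml xylene went on both surfaces of the right ear, with the left ear as control. Mice were killed 2 h later. 7 mm ear punches were weighed, and edema was taken as right minus left weight. Groups were compared by one-way ANOVA, p < 0.05.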

Mus musculus [2] = assay: Inhibition of xylene-induced ear edema in Kunming mouse at 30 mg/kg, po after 2 hrs relative to control; type: functional; summary of the method: as §1
Mus musculus [3] = assay: Antiinflammatory activity against xylene-induced ear edema in Kunming mouse assessed as edema weight at 30 mg/kg, po after 2 hrs relative to control; type: functional; summary of the method: as §1
Mus musculus [4] = assay: Inhibition of xylene-induced ear edema in Kunming mouse at 20 mg/kg, po after 2 hrs relative to control; type: functional; summary of the method: as §1
Mus musculus [5] = assay: Toxicity in mouse assessed as tail bleeding time at 200 mg/kg, po after 30 mins; type: organism-based; design: dose 200 mg/kg, route oral; conditions: in vivo, 0.5 h
Summary of the method: (§2)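 Male mice (18–22 g) were dosed orally, and bleeding time was recorded before dosing and at each post-dose time. Each mouse was held in a tube with its tail protruding, and a 2 mm tail cut was made. Blood was wiped away with tissue every 30 s until bleeding ceased, and the time was recorded. The comparison group received NS.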

Mus musculus [6] = assay: Toxicity in mouse assessed as tail bleeding time at 200 mg/kg, po after 45 mins; type: organism-based; design: dose 200 mg/kg, route oral; conditions: in vivo, 0.75 h; summary of the method: as §2
Mus musculus [7] = assay: Toxicity in mouse assessed as tail bleeding time at 200 mg/kg, po after 60 mins; type: organism-based; design: dose 200 mg/kg, route oral; conditions: in vivo, 1 h; summary of the method: as §2
Mus musculus [8] = assay: Toxicity in mouse assessed as tail bleeding time at 200 mg/kg, po after 90 mins; type: organism-based; design: dose 200 mg/kg, route oral; conditions: in vivo, 1.5 h; summary of the method: as §2

Row | Compound | Activity (Mus musculus [1]) | inhibition in vivo at 20 mg/kg (Mus musculus [4]) | Activity (Mus musculus [5]) | Activity (Mus musculus [6]) | Activity (Mus musculus [7]) | Activity (Mus musculus [8]) | further results
1 | O=C/C=C/c1ccccc1 | 3.4 mg | – | – | – | – | – | –
2 | CC(=O)Oc1ccccc1C(=O)O [ASPIRIN] | – | – | – | – | – | – | inhibition in vivo at 30 mg/kg (Mus musculus [2]): 40.7%; Activity (Mus musculus [3]): 1.85 mg
3 | C[C@@H](O)[C@H](CO)NC(=O)c1ccccc1 | 3.32 mg | – | – | – | – | – | –
4 | O=C(Cc1ccccc1)NC(CO)CCO (single isomer, unassigned) | 3.44 mg | – | – | – | – | – | –
5 | O=C(N[C@H](CO)CCCO)c1ccccc1 | 3.38 mg | – | – | – | – | – | –
6 | O=C(NC(CO)CO)c1ccccc1 | 3.25 mg | – | – | – | – | – | –
7 | O=Cc1cccc([N+](=O)[O-])c1 [3-NITROBENZALDEHYDE] | 3.5 mg | – | – | – | – | – | –
8 | O=C(Cc1ccccc1)NC(CO)CCCO (single isomer, unassigned) | 3.53 mg | – | – | – | – | – | –
9 | O=Cc1ccccc1 [BENZALDEHYDE] | 3.45 mg | – | – | – | – | – | –
10 | O=Cc1ccc(Cl)cc1 | 3.8 mg | – | – | – | – | – | –
11 | CC(O)C(CO)NC(=O)Cc1ccccc1 (single isomer, unassigned) | 3.35 mg | – | – | – | – | – | –
12 | O=C(N[C@H](CO)CCO)c1ccccc1 | 4.01 mg | – | – | – | – | – | –
13 | O=Cc1ccc([N+](=O)[O-])cc1 | 3.39 mg | – | – | – | – | – | –
14 | O=C(Cc1ccccc1)NC(CO)CO | 3.88 mg | – | – | – | – | – | –
15 | C[C@H]1O[C@@H](c2ccc(Cl)cc2)OC[C@H]1NC(=O)Cc1ccccc1 | – | 46.4% | 118.4 s | 119.6 s | 118.6 s | 119 s | –
16 | O=C(N[C@H]1CO[C@H](c2ccc([N+](=O)[O-])cc2)OC1)c1ccccc1 | – | 48.7% | 119.5 s | 117.7 s | 118.6 s | 118.9 s | –
17 | O=C(Cc1ccccc1)N[C@H]1CO[C@@H](c2ccccc2)OC1 | – | 38.5% | 118.5 s | 119.3 s | 117.8 s | 118.9 s | –
18 | O=C(N[C@H]1CO[C@@H](c2ccc([N+](=O)[O-])cc2)OC1)c1ccccc1 | – | 44.2% | 119.4 s | 118.7 s | 120.6 s | 119.4 s | –
19 | O=C(N[C@H]1CO[C@H](c2cccc([N+](=O)[O-])c2)OC1)c1ccccc1 | – | 45.2% | 118.8 s | 118 s | 118.4 s | 118.7 s | –
20 | C[C@@H]1O[C@H](c2ccccc2)OC[C@H]1NC(=O)Cc1ccccc1 | – | 41.3% | 118.5 s | 119 s | 118.6 s | 117.9 s | –
21 | C[C@@H]1O[C@H](c2ccc([N+](=O)[O-])cc2)OC[C@H]1NC(=O)c1ccccc1 | – | 55.4% | 117.8 s | 118.1 s | 118.8 s | 119 s | –
22 | Cc1ccc([C@@H]2OC[C@@H](NC(=O)c3ccccc3)[C@H](C)O2)cc1 | – | 44.9% | 120.4 s | 118.5 s | 118.9 s | 117.7 s | –
23 | Cc1ccc(C=O)cc1 | 3.72 mg | – | – | – | – | – | –
